Data reported in ChEMBL document CHEMBL5150070, “Tricyclic SpiroLactams Kill Mycobacteria In Vitro and In Vivo by Inhibiting Type II NADH Dehydrogenases” (J Med Chem, 2022).
Values after ≈ are worked out from the molar mass of the structure shown. Active and inactive are the calls of the source. No cut-off for these calls is given here.

Experiments:
[1] = test system: Mycobacterium tuberculosis; experiment: Antimycobacterial activity against Mycobacterium tuberculosis H37Rv assessed as reduction in bacterial cell growth by measuring resazurin reduction incubated for 6 days by fluorescence microplate based assay; assay type: functional; conditions: time 6 day
[2] = molecular target: T1, Type II NADH:quinone oxidoreductase NdhA (Mycobacterium tuberculosis, UniProt P95200); experiment: Inhibition of Mycobacterium smegmatis MC2 155 recombinant ndhA assessed as rate of NADH oxidation in the presence of an electron acceptor menadione; set-up: species or system Mycolicibacterium smegmatis
T1 sequence (P95200 whole entry): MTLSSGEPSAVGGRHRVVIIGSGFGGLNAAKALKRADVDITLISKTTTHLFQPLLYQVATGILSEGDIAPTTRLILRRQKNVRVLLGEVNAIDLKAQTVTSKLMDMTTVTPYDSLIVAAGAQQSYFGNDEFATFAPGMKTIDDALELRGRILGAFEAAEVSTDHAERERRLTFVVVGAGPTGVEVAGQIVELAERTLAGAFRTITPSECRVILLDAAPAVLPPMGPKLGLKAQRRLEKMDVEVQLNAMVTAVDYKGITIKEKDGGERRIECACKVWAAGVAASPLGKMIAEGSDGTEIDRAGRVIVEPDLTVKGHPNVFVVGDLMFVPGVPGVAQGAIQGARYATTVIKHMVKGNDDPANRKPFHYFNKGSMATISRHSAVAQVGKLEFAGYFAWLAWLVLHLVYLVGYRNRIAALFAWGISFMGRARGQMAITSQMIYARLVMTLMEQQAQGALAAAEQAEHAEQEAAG

[3] = molecular target: Type II NADH:quinone oxidoreductase Ndh (Mycobacterium tuberculosis, UniProt P95160); experiment: Inhibition of Mycobacterium tuberculosis recombinant type II NADH dehydrogenase ndh expressed in Escherichia coli assessed as rate of NADH oxidation in the presence of an electron acceptor menadione
Procedure, shortened: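 Purified N-terminal MBP-tagged Mtb Ndh (Rv1854c) expressed in E. coli, 70 nM, with 500 µM NADH in 50 mM HEPES pH 7.1 (K₂HPO₄). Compound pre-incubated 15 min at 25°C, reaction started with 100 µM menadione. NADH oxidation followed at 340 nm every 60 s. Rate taken from linear slope; IC50 is the mean ± SD of at least 3 independent experiments.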

Mycobacterium marinum [4] = experiment: In vivo antimycobacterial efficacy in Mycobacterium marinum expressing Wasabi infected zebrafish larvae assessed as prolongation of survival time at 4.8 uM treated for 4 days after 1 day post infection; assay type: functional; conditions: time 4 day
Acinetobacter baumannii = experiment: Antibiotic activity against Acinetobacter baumannii LMG-17978 assessed as reduction in bacterial cell growth by measuring resazurin reduction incubated for 6 days by fluorescence microplate based assay; assay type: functional; conditions: LMG-17978, 144 h, time 6 day
Staphylococcus aureus = experiment: Antibiotic activity against Staphylococcus aureus SH1000 assessed as reduction in bacterial cell growth by measuring resazurin reduction incubated for 6 days by fluorescence microplate based assay; assay type: functional; conditions: SH1000, 144 h, time 6 day
Procedure, shortened: (§1)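 E. coli BW25113, E. coli ΔtolC and S. aureus SH1000 were cultured and tested in cation-adjusted Mueller Hinton II broth. Viability was read by adding resazurin and measuring resorufin fluorescence at Ex 530 nm / Em 590 nm.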

[5] = Metabolic stability in mouse liver microsomes; assay type: ADME, Microsome
[6] = test system: Mycolicibacterium smegmatis; experiment: Antibiotic activity against Mycobacterium smegmatis mc2155 assessed as reduction in bacterial cell growth by measuring resazurin reduction incubated for 6 days by fluorescence microplate based assay; assay type: functional; conditions: mc2155, 144 h, time 6 day
[7] = test system: Mycobacteroides abscessus; experiment: Antibiotic activity against Mycobacterium abscessus CIP104536, Smooth variant assessed as reduction in bacterial cell growth by measuring resazurin reduction incubated for 6 days by fluorescence microplate based assay; assay type: functional; conditions: 144 h, time 6 day
[8] = test system: Mycobacterium tuberculosis; experiment: Bactericidal activity against replicating Mycobacterium tuberculosis H37Rv assessed as reduction in colony forming unit measured at 2 to 4 times of MIC after 1 to 2 weeks; assay type: functional; conditions: time 1-2 weeks
Procedure, shortened: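 Mid-log H37Rv in 7H9-GTy-OADC diluted to OD600 0.02 (~1×10⁶ cfu/mL) and exposed to compound in 96-well replica plates for 1 or 2 weeks. For the 3 lowest concentrations without visible growth, serial 10-fold dilutions plated on 7H11-OADC and cfu counted over 6 weeks at 37°C. Four independent experiments; log10 cfu/mL ± SD.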

[9] = test system: Mycobacterium tuberculosis; experiment: Bactericidal activity against Non-replicating Mycobacterium tuberculosis ss18b-lux model assessed as decrease in luminescence at 10 to 10000 nM; assay type: functional, organism-based; conditions: dose 10-10000 nM, TDE = time-dependent effect
Procedure, shortened: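 Non-replicating streptomycin-starved 18b-lux (14-day starvation) diluted to OD600 0.15 in white 96-well plates with compound and incubated at 37°C. Luminescence read on days 1, 2, 5 and 7 and expressed relative to no-antibiotic controls (n ≥ 3).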

[10] = test system: Mycobacterium tuberculosis; experiment: Bactericidal activity against Non-replicating Mycobacterium tuberculosis ss18b-lux assessed as bacterial killing by measuring CFU after 1 week; assay type: functional, organism-based; conditions: time 1.0 weeks, DDE = dose-dependent effect
Procedure, shortened: (§2)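 Streptomycin-dependent 18b-lux starved of streptomycin for 14 days (OD600 reset to 0.2 on days 7 and 13) to become non-replicating. Diluted to OD600 0.15 on dispensed compound and held at 37°C. On day 7, active wells plated on 7H11-OADC with 50 µg/mL streptomycin and incubated up to 8 weeks for cfu.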

Mycobacterium marinum [11] = experiment: Antibiotic activity against Mycobacterium marinum M strain assessed as reduction in bacterial cell growth by measuring resazurin reduction incubated for 6 days by fluorescence microplate based assay; assay type: functional; conditions: 144 h, time 6 day
[12] = test system: Mycobacteroides abscessus; experiment: Antibiotic activity against Mycobacterium abscessus CIP104536, Rough variant assessed as reduction in bacterial cell growth by measuring resazurin reduction incubated for 6 days by fluorescence microplate based assay; assay type: functional; conditions: 144 h, time 6 day
[13] = test system: Mycobacterium tuberculosis; experiment: Bactericidal activity against Non-replicating Mycobacterium tuberculosis ss18b-lux assessed as decrease in colony forming unit measured at 4.8 uM after 1 weeks; assay type: functional; procedure, shortened: as §2
Mycobacterium marinum [14] = experiment: In vivo antimycobacterial efficacy in Mycobacterium marinum expressing Wasabi infected zebrafish larvae assessed as prolongation of survival at 9.6 uM treated for 4 days after 1 day post infection; assay type: functional, organism-based; conditions: time 4.0 day
Procedure, shortened: (§3)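 Golden mutant or Tg(mpeg1:mCherry) zebrafish embryos were dechorionated and anaesthetised in 0.016% tricaine. At 30 hpf, 2–3 nL containing about 200–250 cfu of Wasabi-expressing M. marinum M (pTEC15) was injected into the caudal vein. The inoculum was confirmed by plating on 7H10. Embryos were kept in E3 at 28.5 °C, 12 per well, to follow infection and survival.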

[15] = Toxicity in noninfected zebrafish larvae assessed as larval development; set-up: species or system Danio rerio; conditions: in vivo
Mycobacterium marinum [16] = experiment: In vivo antimycobacterial efficacy in Mycobacterium marinum expressing Wasabi infected zebrafish larvae assessed as prevention of bacterial infection foci at 0.25 to 2 ug/ml treated for 2 to 4 days after 1 day post infection; assay type: functional, organism-based; conditions: dose 0.25-2 µg/ml, time 2-4 day; procedure, shortened: as §3
[17] = test system: Mycobacterium tuberculosis; experiment: Antibiotic activity against Mycobacterium tuberculosis H37Rv assessed as reduction in bacterial cell growth by measuring resazurin reduction incubated for 6 days by fluorescence microplate based assay; assay type: functional; conditions: 144 h, time 6 day
[18] = test system: Mycobacterium tuberculosis; experiment: Inhibition of Ndh2 in Mycobacterium tuberculosis assessed as decrease in ATP concentration measured after 24 hrs; conditions: DDE = dose-dependent effect
Procedure, shortened: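 Log-phase H37Rv diluted to OD600 0.01 in complete 7H9 and exposed in 96-well plates to compound added from a 100× DMSO stock, at 37°C. ATP measured with BacTiter-Glo luminescence after 4 and 24 h; three independent experiments.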

[19] = test system: Mycobacterium tuberculosis; experiment: Inhibition of Ndh2 in Mycobacterium tuberculosis assessed as increase in NADH/NAD+ ratio at 600 nM measured after 24 hrs
Procedure, shortened: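 Mid-log H37Rv diluted to OD600 0.3 and exposed to compound at 37°C for 2 and 24 h. Pellets extracted in 0.2 M HCl (NAD⁺) or 0.2 M NaOH (NADH), bead-milled, heated 55°C 10 min, neutralised. NAD/NADH-Glo luminescence read against an NADH standard curve, corrected for OD600. Three independent experiments, duplicate technical replicates.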

Mycobacterium avium = experiment: Antibiotic activity against Mycobacterium avium TMC 724, ATCC-25291 assessed as reduction in bacterial cell growth by measuring resazurin reduction incubated for 6 days by fluorescence microplate based assay; assay type: functional; conditions: TMC 724, ATCC-25291, 144 h, time 6 day
Mycobacterium marinum [20] = experiment: in vivo antimycobacterial efficacy in Mycobacterium marinum infected zebrafish larvae assessed as reduction in bacterial burden at 0.25 to 2 micog/ml measured after 2 to 4 days off post infection; assay type: functional, organism-based; conditions: time 2-4 day
[21] = Toxicity in noninfected zebrafish larvae assessed as toxic effect; set-up: species or system Danio rerio; conditions: in vivo
Mycobacterium marinum [22] = experiment: In vivo antimycobacterial efficacy in Mycobacterium marinum expressing Wasabi infected zebrafish larvae assessed as prolongation of survival treated for 4 days after 1 day post infection; assay type: functional, organism-based; conditions: dose 0.3-1.2 µM, time 4.0 day, DDE = dose-dependent effect; procedure, shortened: as §3
Escherichia coli [23] = experiment: Antibiotic activity against Escherichia coli BW25113 assessed as reduction in bacterial cell growth by measuring resazurin reduction incubated for 6 days by fluorescence microplate based assay; assay type: functional; conditions: BW25113, 144 h, time 6 day; procedure, shortened: as §1
Bacillus subtilis = experiment: Antibiotic activity against Bacillus subtilis ATCC6633 assessed as reduction in bacterial cell growth by measuring resazurin reduction incubated for 6 days by fluorescence microplate based assay; assay type: functional; conditions: ATCC6633, 144 h, time 6 day
Pseudomonas aeruginosa = experiment: Antibiotic activity against Pseudomonas aeruginosa POA1 assessed as reduction in bacterial cell growth by measuring resazurin reduction incubated for 6 days by fluorescence microplate based assay; assay type: functional; conditions: POA1, 144 h, time 6 day
[24] = Octanol/PBS partition coefficient, logD of compound at pH 7.4 measured after 2 hrs by shake flask method; assay type: physicochemical; conditions: octanol/water, pH 7.4, 2 h
Procedure, shortened: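 A 10 mM DMSO stock was diluted 50-fold into 1:1 octanol:PBS pH 7.4 and shaken gently for 2 h at room temperature. Each phase was diluted 50-fold in MeOH and quantified by LC-MS/MS. LogD = log of the octanol/PBS concentration ratio from mass signals. Run in triplicate.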

[25] = test system: Mycobacterium tuberculosis; experiment: Antimycobacterial activity against Mycobacterium tuberculosis H37Rv infected in human A-THP1 macrophages assessed as viability of infected macrophages incubated for 96 hrs by fluorescence microplate assay; assay type: functional, organism-based
Procedure, shortened: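 THP-1 cells differentiated with 50 ng/mL PMA for 72 h, infected with log-phase H37Rv (MOI 10, 2 h), and extracellular bacteria killed with 50 µg/mL amikacin for 1 h. Cells detached and seeded at 5×10⁵/mL in RPMI-10% FBS with PMA onto pre-dispensed compound, 96 h at 37°C, 5% CO₂. Macrophage viability by 0.05% resazurin fluorescence.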

Mycobacterium marinum [26] = experiment: In vivo antimycobacterial efficacy in Mycobacterium marinum expressing Wasabi infected zebrafish larvae assessed as prevention of bacterial load using fluorescence pixel count determination at 0.5 ug/ml treated for 2 to 4 days after 1 day post infection; assay type: functional, organism-based; conditions: dose 0.5 µg/ml, time 2-4 day; procedure, shortened: as §3
Escherichia coli [27] = experiment: Antibiotic activity against Escherichia coli deltatolC BW25113 deltatolC assessed as reduction in bacterial cell growth by measuring resazurin reduction incubated for 6 days by fluorescence microplate based assay; assay type: functional; conditions: 144 h, time 6 day; procedure, shortened: as §1
Klebsiella pneumoniae = experiment: Antibiotic activity against Klebsiella pneumoniae LMG 2095 assessed as reduction in bacterial cell growth by measuring resazurin reduction incubated for 6 days by fluorescence microplate based assay; assay type: functional; conditions: LMG 2095, 144 h, time 6 day

Type II NADH:quinone oxidoreductase Ndh, sequence (P95160 whole entry): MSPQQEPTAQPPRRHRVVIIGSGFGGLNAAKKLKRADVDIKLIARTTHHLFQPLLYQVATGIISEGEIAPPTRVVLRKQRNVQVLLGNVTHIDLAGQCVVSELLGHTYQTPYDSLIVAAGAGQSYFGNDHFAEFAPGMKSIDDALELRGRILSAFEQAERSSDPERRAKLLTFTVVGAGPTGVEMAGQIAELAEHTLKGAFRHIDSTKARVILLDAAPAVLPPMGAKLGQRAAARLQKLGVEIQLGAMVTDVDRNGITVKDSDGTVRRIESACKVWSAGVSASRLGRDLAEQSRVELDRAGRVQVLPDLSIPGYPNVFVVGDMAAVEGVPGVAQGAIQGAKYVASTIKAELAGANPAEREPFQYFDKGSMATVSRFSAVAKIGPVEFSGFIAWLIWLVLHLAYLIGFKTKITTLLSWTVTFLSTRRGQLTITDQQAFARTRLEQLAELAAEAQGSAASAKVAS

CC(C)(C)[C@H]1CO[C@]23CCN(Cc4ccccc4)C[C@H]2CCC(=O)N13
MIC98 [1]: 25 µM (≈ 8.56 µg/mL)

COc1ccc(CN2CC[C@]34OC[C@H](C(C)C)N3C(=O)CC[C@@H]4C2)cc1
IC50 [2]: 2340 nM | IC50 [3]: 200 nM | MIC98 [1]: 4.7 µM (≈ 1.68 µg/mL)

CC(C)[C@H]1CO[C@]23CCN(Cc4ccc(OC(F)(F)F)cc4)C[C@H]2CCC(=O)N13
Time (Mycobacterium marinum [4]): 3 days | MIC (Acinetobacter baumannii): > 100 µM | MIC (Staphylococcus aureus): > 100 µM | Drug metabolism [5]: Metabolite_Detected | MIC [6]: 1.3 µM (≈ 0.536 µg/mL) | MIC [7]: 8.1 µM (≈ 3.34 µg/mL) | Activity [8]: 0.8 log10CFU | Activity [9]: Tde | Activity [10]: Dde | MIC (Mycobacterium marinum [11]): 0.16 µM (≈ 0.066 µg/mL) | MIC [12]: 8.1 µM (≈ 3.34 µg/mL) | Activity [13]: 1 log10CFU | Activity (Mycobacterium marinum [14]): Active | Activity [15]: Non-Toxic | Activity (Mycobacterium marinum [16]): Active | MIC [17]: 0.13 µM (≈ 0.0536 µg/mL) | inhibition [18]: Dde | inhibition [19]: Active | MIC (Mycobacterium avium): 0.38 µM (≈ 0.157 µg/mL) | MIC98 [1]: 0.13 µM (≈ 0.0536 µg/mL) | Activity (Mycobacterium marinum [20]): Active | Activity [21]: Non-Toxic | Activity (Mycobacterium marinum [22]): Dde | MIC (Escherichia coli [23]): > 100 µM | MIC (Bacillus subtilis): > 100 µM | MIC (Pseudomonas aeruginosa): > 100 µM | logD [24]: 3.9 | IC50 [25]: 360 nM | Activity (Mycobacterium marinum [26]): Active | MIC (Escherichia coli [27]): 100 µM (≈ 41.2 µg/mL) | MIC (Klebsiella pneumoniae): > 100 µM

C[C@H]1CO[C@]23CCN(Cc4ccccc4)C[C@H]2CCC(=O)N13
MIC98 [1]: >100 µM

CC[C@H](C)[C@H]1CO[C@]23CCN(Cc4ccccc4)C[C@H]2CCC(=O)N13
MIC98 [1]: 9.5 µM (≈ 3.25 µg/mL)
